In ChEMBL document CHEMBL1153088, “Discovery of benzo[g]indol-3-carboxylates as potent inhibitors of microsomal prostaglandin E(2) synthase-1” (Bioorg Med Chem, 2009):
Calls of active or inactive are those of the source. The calls are words filed in the database; no cut-off is given here.

Key:
[1] = target: T1, Prostaglandin E synthase (Homo sapiens) (UniProt O14684); test: Inhibition of mPGES1 in IL1-beta induced human A549 cell microsomal membrane at 10 uM assessed as enzyme residual activity by PGE2 formation assay relative to untreated control; format: microsomes; conditions: Microsome
T1 sequence (whole entry): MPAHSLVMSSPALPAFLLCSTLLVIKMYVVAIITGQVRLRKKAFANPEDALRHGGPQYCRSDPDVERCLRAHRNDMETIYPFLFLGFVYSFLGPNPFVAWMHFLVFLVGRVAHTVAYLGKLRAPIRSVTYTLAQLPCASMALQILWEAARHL
In short: (§1)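 Microsomes from A549 cells treated with IL-1β (1 ng/ml, 72 h) were used at 50 µg/ml in 0.1 M potassium phosphate pH 7.4 with 2.5 mM glutathione. Compound (DMSO 1% final) was preincubated 15 min at 4 °C, then PGH2 was added (20 µM final) for 1 min at 4 °C.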

[2] = target: T2, Prostaglandin G/H synthase 1 (Ovis aries) (UniProt P05979); test: Inhibition of ovine COX1 assessed as residual enzyme activity at 10 uM relative to untreated control
T2 sequence (whole entry): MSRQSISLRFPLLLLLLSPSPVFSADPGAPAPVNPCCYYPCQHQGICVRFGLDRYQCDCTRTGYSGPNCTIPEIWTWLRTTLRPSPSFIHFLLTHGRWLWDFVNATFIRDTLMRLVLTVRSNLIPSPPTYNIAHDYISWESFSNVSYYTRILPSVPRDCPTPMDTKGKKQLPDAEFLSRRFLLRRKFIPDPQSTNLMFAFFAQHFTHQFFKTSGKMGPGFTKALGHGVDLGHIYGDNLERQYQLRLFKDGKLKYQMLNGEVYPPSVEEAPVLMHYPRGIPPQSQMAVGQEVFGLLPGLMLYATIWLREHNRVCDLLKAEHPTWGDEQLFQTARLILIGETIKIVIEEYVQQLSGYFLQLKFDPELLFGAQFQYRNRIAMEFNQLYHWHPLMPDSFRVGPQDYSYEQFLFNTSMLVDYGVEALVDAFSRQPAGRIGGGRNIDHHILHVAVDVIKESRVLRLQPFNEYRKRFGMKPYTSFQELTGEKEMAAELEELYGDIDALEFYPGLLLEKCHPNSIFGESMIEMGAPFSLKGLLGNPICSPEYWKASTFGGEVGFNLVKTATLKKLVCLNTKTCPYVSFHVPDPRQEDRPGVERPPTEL
In short: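 Purified ovine COX-1 (50 units) in 1 ml of 100 mM Tris pH 8 containing 5 mM glutathione, 5 µM hemoglobin and 100 µM EDTA was preincubated with compound for 5 min at 4 °C and prewarmed 60 s at 37 °C. The reaction was started with 5 µM AA and run 5 min at 37 °C, and 12-HHT was analysed by HPLC.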

Prostaglandin E synthase [3] = target: T3, Prostaglandin E synthase (Homo sapiens, UniProt O14684); test: Inhibition of mPGES1 in IL1-beta induced human A549 cell microsomal membrane assessed as blockade of conversion of PGH2 to PGE2; format: microsomes, Microsome; in short: as §1
T3 sequence (O14684 whole entry): T1 sequence (whole entry)

[4] = target: T1, Prostaglandin E synthase (Homo sapiens); test: Inhibition of mPGES1 in IL1-beta induced human A549 cells assessed as PGE2 production at 30 uM preincubated for 10 mins; format: cell-based; parameters: scale not given: the % may be the effect or the level left
In short: (§2)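 Intact IL-1β-induced A549 cells (4×10^6/ml PBS, 1 mM CaCl2) were preincubated with compound (DMSO ≤0.3%) for 10 min at 37 °C. [3H]PGE2 was separated by RP-18 SPE/HPLC and counted by liquid scintillation.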

A549 = test: Toxicity in human A549 cells assessed as reduction of cell viability by MTT assay; format: cell-based
In short: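 A549 cells (4×10^4 per 100 µl) were plated for 16 h, then exposed to compounds at 30 µM (DMSO ≤0.3%) for 5 h. MTT was added for 4 h, formazan was solubilized in 10% SDS/20 mM HCl, and absorbance at 595 nm was read relative to vehicle-treated cells.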

[5] = target: Prostaglandin G/H synthase 1 (Homo sapiens) (UniProt P23219); test: Inhibition of COX1 in platelets assessed as inhibition of 12-HHT formation at 10 uM by RP-HPLC
In short: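 Freshly isolated human platelets (10^8/ml PBS with 1 mM CaCl2) were preincubated with compound (DMSO ≤0.3%), then stimulated with 5 µM AA for 5 min at 37 °C. 12-HHT was extracted and quantified by RP-HPLC. Mean ± SE, n=3–5.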

[6] = target: T4, Prostaglandin G/H synthase 2 (Homo sapiens) (UniProt P35354); test: Inhibition of COX2 in IL1-beta induced human A549 cells assessed as 6-keto-PGF1-alpha formation up to 30 uM preincubated for 15 mins by ELISA; format: cell-based
T4 sequence (whole entry): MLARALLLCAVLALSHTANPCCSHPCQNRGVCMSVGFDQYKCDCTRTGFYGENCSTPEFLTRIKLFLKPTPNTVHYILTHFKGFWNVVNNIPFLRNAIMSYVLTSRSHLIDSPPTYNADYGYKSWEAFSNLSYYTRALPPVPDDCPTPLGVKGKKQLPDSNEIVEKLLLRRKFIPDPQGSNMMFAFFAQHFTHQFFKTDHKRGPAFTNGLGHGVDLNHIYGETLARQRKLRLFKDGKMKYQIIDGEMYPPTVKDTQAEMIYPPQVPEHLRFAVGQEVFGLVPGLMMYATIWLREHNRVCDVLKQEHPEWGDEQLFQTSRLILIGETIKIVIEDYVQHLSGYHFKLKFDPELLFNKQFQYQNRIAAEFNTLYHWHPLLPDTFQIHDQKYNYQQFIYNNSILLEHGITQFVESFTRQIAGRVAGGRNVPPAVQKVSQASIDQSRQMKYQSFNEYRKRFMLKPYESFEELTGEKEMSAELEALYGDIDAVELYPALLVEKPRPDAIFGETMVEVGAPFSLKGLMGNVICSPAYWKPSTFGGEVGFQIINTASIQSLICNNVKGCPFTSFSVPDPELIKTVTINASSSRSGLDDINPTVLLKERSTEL
In short: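 A549 cells were induced with IL-1β (1 ng/ml, 72 h, 2% FCS). Cells at 5×10^6 per ml PBS with 1 mM CaCl2 were preincubated 15 min at 37 °C, then given 30 µM AA for 15 min at 37 °C, and the reaction was stopped on ice. Released 6-keto PGF1α was measured by monoclonal-antibody ELISA with β-galactosidase tracer read at 550 nm.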

Prostaglandin E synthase [7] = target: T3, Prostaglandin E synthase; test: Inhibition of mPGES1 in IL1-beta induced human A549 cells assessed as PGE2 production preincubated for 10 mins; format: cell-based
In short: as §2, with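 “°C. They were then stimulated with 2.5 µM A23187 plus 1 µM AA and [3H]AA (18.4 kBq) for 15 min, and the reaction was stopped on ice.” for “°C.”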

Rattus norvegicus [8] = test: Antiinflammatory activity in Wistar Han rat assessed as reduction in inflammatory cell numbers at 5 mg/kg, ip administered 30 mins before carrageenan challenge; format: functional, organism-based; parameters: dose 5 mg/kg
Rattus norvegicus [9] = test: Antiinflammatory activity in Wistar Han rat assessed as reduction in exudate volume at 5 mg/kg, ip administered 30 mins before carrageenan challenge; format: functional, organism-based; parameters: dose 5 mg/kg
Mus musculus = test: Antiinflammatory activity in CD1 mouse assessed as inhibition of carrageenan-induced paw edema at 5 mg/kg, ip administered 30 mins before carrageenan challenge relative to untreated control; format: functional; conditions: route intraperitoneal
In short: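 Male adult CD1 mice, n=10 per group, given the compound ip (vehicle 2% DMSO) 30 min before subplantar 1% λ-carrageenan in saline (0.05 ml). Paw volume was measured double blind by hydroplethysmometer just before injection and at 2, 4 and 6 h. Inhibition was taken at the 4 h reading versus vehicle.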

Sequence of Prostaglandin G/H synthase 1 (Homo sapiens) (P23219 whole entry): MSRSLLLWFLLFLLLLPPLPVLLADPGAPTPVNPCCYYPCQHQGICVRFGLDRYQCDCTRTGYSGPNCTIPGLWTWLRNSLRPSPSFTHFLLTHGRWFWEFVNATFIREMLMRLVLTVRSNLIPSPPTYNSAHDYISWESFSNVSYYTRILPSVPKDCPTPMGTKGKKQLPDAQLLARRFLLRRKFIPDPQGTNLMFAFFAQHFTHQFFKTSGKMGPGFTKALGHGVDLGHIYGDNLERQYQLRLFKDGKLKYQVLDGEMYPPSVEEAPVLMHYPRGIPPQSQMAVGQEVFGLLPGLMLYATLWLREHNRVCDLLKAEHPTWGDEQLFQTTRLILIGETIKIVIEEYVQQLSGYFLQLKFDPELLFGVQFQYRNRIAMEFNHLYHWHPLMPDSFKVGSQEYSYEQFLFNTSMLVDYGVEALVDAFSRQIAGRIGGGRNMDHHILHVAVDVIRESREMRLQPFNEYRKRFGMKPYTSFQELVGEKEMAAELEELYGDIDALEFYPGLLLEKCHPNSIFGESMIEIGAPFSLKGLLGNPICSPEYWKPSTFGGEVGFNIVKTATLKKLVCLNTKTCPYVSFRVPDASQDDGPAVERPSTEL

Structure (SMILES): CCOC(=O)c1c(CCc2cccc(Cl)c2)[nH]c2ccc(O)cc12
- Activity [1]: 65%

Structure (SMILES): CCOC(=O)c1c(Cc2cccc(Br)c2)[nH]c2c1cc(O)c1ccccc12
- Activity [2]: 82%

Structure (SMILES): CCOC(=O)c1c(Cc2cccc(Cl)c2)n(-c2ccc(-c3ccccc3)cc2)c2ccc(O)cc12
- inhibition [2]: inactive
- Activity [1]: 25%
- IC50 (Prostaglandin E synthase [3]): 3.1 µM

Structure (SMILES): CCOC(=O)c1c(Cc2cccc(OC)c2)[nH]c2c1cc(O)c1ccccc12
- Activity [2]: 89%

Structure (SMILES): CCOC(=O)c1c(Nc2cccc(Cl)c2)[nH]c2c1cc(O)c1ccccc12
- inhibition [2]: inactive
- Activity [4]: 35%
- Activity (A549): Non-toxic
- inhibition [5]: 31%
- Activity [1]: 13%
- inhibition [6]: inactive
- IC50 (Prostaglandin E synthase [3]): 1.6 µM
- IC50 (Prostaglandin E synthase [7]; a549): Dose-dependent effect
- IC50 (Prostaglandin E synthase [7]; read-out: IC50): 7.9 µM

Structure (SMILES): COc1ccc2c(c1)c(CC(=O)O)c(C)n2C(=O)c1ccc(Cl)cc1 [INDOMETHACIN]
- inhibition (Rattus norvegicus [8]): Active
- inhibition (Rattus norvegicus [9]): Active
- inhibition in vivo at 5 mg/kg (Mus musculus): 57%

Structure (SMILES): CCOC(=O)c1c(Cc2ccc(Cl)cc2)[nH]c2c1cc(O)c1ccccc12
- Activity [2]: 26%
- Activity [1]: 26%
- IC50 (Prostaglandin E synthase [3]): 3.4 µM

Structure (SMILES): CCOC(=O)c1c(Cc2cccc(Cl)c2)n(Cc2ccccc2)c2c1cc(O)c1ccccc12
- Activity [4]: 35%
- inhibition [1]: inactive

Structure (SMILES): CCOC(=O)c1c(Cc2cccc(Cl)c2)[nH]c2ccc(O)cc12
- Activity [1]: 55%
